Data published in ChEMBL document CHEMBL4196006, “Aryl thiosemicarbazones for the treatment of trypanosomatidic infections” (Eur J Med Chem, 2018).
Calls of active or inactive are those of the source. No cut-off for these calls is given here.

How the values were obtained:
CYP1A2 = molecular target: T1, CYP1A2 (Homo sapiens, UniProt P05177); experiment: Inhibition of human microsomal CYP1A2 expressed in baculovirus infected BTI-TN-5B1-4 cells at 10 uM incubated for 30 mins by luciferase assay relative to control; type: ADME
T1 sequence (P05177 whole entry): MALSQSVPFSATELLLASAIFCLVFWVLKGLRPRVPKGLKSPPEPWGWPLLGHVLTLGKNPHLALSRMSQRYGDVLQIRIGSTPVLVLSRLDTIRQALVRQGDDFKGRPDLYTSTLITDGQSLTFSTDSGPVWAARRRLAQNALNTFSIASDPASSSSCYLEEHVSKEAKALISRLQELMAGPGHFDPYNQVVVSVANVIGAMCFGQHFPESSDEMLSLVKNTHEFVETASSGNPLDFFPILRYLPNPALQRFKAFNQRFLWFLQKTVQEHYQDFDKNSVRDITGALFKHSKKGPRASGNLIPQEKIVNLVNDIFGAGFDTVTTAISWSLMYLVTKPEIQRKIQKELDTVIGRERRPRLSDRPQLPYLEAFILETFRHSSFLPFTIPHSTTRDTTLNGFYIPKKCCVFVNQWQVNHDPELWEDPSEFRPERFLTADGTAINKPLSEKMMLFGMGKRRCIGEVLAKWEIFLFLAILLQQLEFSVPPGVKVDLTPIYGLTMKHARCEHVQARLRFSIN
Summary of the method: (§1)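 CYP1A2, 2C9, 2C19, 2D6 and 3A4 in microsomes from baculovirus-infected insect cells, each with a P450-Glo luminogenic substrate. Inhibition read as loss of light; single-point at 10 μM, triplicate.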

hERG (KCNH2) = hERG (KCNH2) (Homo sapiens, UniProt Q12809); experiment: Inhibition of human ERG at 10 uM incubated for 2 hrs by fluorescence polarisation assay relative to control
Sequence of hERG (KCNH2) (Q12809 whole entry): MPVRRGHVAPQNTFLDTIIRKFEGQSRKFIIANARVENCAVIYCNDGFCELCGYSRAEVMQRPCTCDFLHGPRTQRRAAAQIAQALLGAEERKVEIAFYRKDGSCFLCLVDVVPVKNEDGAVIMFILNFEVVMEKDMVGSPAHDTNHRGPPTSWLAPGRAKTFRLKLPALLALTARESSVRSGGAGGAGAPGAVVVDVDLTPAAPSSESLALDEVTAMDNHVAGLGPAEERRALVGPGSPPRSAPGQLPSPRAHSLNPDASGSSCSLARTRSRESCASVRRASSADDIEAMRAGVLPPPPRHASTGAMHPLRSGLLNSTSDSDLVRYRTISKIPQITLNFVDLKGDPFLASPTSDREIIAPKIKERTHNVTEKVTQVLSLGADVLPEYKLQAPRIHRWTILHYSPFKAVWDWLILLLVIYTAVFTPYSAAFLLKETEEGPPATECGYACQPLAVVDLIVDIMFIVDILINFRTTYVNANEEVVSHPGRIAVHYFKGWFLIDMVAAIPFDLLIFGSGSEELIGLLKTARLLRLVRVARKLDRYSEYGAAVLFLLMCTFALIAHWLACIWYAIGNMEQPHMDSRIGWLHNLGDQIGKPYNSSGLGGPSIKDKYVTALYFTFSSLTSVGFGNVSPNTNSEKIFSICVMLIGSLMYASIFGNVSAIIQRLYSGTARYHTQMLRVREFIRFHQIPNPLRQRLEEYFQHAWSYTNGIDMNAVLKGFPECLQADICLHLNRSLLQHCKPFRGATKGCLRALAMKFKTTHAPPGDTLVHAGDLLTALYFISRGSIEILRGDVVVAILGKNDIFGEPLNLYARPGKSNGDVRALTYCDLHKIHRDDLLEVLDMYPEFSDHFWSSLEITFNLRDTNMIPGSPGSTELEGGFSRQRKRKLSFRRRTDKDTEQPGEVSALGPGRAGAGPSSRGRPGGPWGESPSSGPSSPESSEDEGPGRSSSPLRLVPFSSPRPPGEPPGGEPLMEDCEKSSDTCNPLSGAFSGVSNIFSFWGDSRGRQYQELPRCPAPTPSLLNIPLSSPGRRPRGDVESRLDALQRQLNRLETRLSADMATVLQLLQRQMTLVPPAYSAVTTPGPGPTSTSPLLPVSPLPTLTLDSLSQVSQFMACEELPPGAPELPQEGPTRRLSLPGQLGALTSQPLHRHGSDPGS

CYP2C9 = CYP2C9 (Homo sapiens, UniProt P11712); experiment: Inhibition of human microsomal CYP2C9 expressed in baculovirus infected BTI-TN-5B1-4 cells at 10 uM incubated for 30 mins by luciferase assay relative to control; type: ADME; summary of the method: as §1
Sequence of CYP2C9 (P11712 whole entry): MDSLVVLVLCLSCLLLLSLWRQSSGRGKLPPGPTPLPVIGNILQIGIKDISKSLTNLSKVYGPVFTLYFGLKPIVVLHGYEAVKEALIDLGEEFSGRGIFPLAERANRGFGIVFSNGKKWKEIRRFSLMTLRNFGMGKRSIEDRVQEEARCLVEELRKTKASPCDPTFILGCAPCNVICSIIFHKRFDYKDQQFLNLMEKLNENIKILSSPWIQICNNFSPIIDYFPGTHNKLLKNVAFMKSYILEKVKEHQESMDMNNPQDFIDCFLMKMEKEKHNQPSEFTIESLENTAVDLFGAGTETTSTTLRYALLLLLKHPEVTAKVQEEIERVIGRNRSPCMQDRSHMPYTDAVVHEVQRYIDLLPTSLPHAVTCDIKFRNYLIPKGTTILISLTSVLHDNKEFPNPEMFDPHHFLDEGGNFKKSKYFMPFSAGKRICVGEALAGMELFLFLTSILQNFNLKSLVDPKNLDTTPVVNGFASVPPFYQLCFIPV

CYP2C19 = CYP2C19 (Homo sapiens, UniProt P33261); experiment: Inhibition of human microsomal CYP2C19 expressed in baculovirus infected BTI-TN-5B1-4 cells at 10 uM incubated for 30 mins by luciferase assay relative to control; type: ADME; summary of the method: as §1
Sequence of CYP2C19 (P33261 whole entry): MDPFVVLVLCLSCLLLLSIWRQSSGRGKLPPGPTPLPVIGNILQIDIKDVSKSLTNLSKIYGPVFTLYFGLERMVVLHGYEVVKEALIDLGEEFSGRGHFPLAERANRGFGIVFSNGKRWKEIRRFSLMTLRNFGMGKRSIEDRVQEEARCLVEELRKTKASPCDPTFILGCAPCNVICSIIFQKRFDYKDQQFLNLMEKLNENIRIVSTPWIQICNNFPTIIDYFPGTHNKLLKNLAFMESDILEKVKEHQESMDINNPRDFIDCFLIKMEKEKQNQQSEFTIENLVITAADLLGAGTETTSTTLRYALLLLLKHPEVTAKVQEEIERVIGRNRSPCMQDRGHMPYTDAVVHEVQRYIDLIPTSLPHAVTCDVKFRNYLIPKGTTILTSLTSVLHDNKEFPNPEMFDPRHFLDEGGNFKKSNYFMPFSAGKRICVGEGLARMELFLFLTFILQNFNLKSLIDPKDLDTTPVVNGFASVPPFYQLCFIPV

CYP2D6 = CYP2D6 (Homo sapiens, UniProt P10635); experiment: Inhibition of human microsomal CYP2D6 expressed in baculovirus infected BTI-TN-5B1-4 cells at 10 uM incubated for 30 mins by luciferase assay relative to control; type: ADME; summary of the method: as §1
Sequence of CYP2D6 (P10635 whole entry): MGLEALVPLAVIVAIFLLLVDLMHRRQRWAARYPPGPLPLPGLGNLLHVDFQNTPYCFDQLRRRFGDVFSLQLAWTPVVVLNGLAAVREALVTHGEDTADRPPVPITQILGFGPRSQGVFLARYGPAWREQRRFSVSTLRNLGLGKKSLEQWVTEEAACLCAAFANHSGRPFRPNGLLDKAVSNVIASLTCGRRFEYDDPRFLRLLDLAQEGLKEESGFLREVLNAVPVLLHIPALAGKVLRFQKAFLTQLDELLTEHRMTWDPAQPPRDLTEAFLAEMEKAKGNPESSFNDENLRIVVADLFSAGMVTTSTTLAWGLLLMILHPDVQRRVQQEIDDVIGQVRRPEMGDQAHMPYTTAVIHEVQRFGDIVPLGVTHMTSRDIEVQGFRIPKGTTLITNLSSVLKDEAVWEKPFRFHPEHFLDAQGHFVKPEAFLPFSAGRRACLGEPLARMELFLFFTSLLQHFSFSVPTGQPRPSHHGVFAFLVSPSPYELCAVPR

CYP3A4 = CYP3A4 (Homo sapiens, UniProt P08684); experiment: Inhibition of human microsomal CYP3A4 expressed in baculovirus infected BTI-TN-5B1-4 cells at 10 uM incubated for 30 mins by luciferase assay relative to control; type: ADME; summary of the method: as §1
Sequence of CYP3A4 (P08684 whole entry): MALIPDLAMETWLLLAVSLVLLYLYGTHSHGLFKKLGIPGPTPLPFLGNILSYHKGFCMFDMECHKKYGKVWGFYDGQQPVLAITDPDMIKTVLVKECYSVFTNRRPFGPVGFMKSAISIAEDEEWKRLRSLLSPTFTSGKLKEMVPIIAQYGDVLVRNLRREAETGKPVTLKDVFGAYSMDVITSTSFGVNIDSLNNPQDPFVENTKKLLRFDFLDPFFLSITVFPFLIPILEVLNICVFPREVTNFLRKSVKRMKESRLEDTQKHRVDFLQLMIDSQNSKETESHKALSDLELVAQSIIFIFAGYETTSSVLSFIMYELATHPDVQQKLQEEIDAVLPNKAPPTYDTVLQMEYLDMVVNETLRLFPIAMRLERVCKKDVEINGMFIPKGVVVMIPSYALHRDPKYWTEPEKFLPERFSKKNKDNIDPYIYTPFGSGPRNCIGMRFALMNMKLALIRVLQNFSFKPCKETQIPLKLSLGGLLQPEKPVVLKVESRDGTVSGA

Aurora kinase B = Aurora kinase B (Homo sapiens, UniProt Q96GD4); experiment: Inhibition of recombinant full-length human aurora B kinase expressed in baculovirus system at 10 uM using MBP as substrate incubated for 45 mins by ADP-glo kinase assay; settings: probe MBP
Sequence of Aurora kinase B (Q96GD4 whole entry): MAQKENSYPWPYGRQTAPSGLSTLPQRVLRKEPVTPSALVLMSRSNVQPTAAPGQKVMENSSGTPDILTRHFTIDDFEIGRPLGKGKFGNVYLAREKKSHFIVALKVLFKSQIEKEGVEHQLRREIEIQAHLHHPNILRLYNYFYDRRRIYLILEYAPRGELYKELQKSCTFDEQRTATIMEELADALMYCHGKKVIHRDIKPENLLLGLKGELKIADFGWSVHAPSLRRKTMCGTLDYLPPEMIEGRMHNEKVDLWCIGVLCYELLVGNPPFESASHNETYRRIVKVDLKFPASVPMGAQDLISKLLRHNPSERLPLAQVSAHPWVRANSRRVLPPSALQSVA
Summary of the method: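 Aurora B activity measured as ADP formation via coupled luciferase ADP-Glo luminescence; single-point at 10 μM, triplicate.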

[1] = molecular target: T2, Pteridine reductase, putative (Trypanosoma brucei) (UniProt Q581W1); experiment: Inhibition of Trypanosoma brucei PTR1 at 50 uM using H2B as substrate in presence of NADPH by photometric analysis relative to control
T2 sequence (whole entry): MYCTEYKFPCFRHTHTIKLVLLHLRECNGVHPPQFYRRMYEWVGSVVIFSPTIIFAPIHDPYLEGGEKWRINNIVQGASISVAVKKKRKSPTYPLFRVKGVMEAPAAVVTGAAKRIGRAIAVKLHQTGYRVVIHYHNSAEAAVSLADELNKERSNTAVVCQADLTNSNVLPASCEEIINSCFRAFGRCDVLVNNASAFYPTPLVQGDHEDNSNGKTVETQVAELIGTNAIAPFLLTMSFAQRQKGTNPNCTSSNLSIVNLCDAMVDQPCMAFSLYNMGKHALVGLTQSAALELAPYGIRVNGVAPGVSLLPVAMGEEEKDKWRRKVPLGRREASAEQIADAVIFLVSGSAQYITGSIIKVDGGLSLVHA

[2] = molecular target: T3, Pteridine reductase 1 (Leishmania major) (UniProt Q01782); experiment: Inhibition of Leishmania major PTR1 at 50 uM using H2B as substrate in presence of NADPH by photometric analysis relative to control
T3 sequence (whole entry): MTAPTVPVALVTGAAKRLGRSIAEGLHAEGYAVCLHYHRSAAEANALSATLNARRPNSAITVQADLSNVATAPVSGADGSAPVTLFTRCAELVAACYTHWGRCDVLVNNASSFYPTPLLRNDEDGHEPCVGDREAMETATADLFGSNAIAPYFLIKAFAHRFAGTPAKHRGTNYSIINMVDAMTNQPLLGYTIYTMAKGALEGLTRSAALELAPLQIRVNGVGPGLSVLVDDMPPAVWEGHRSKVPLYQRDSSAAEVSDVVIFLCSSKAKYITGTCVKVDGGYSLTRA

Trypanosoma cruzi = experiment: Antitrypanosomal activity against Trypanosoma cruzi amastigote form infected in human U2OS cells assessed as parasite growth inhibition at 50 uM after 72 hrs relative to control; type: functional; settings: for inhibition of growth at 50 µM: read-out: GI
Summary of the method: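 U2OS monolayers grown for 24 h, then infected with tissue-derived trypomastigotes of T. cruzi Y strain. Compounds were added 24 h after infection at 50 μM (single-point) or in dose-response, with 72 h exposure. Plates were fixed, stained and analysed by high-content imaging; activity was normalized to infected and non-infected controls. Means of at least two experiments; benznidazole as reference.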

Trypanosoma brucei [3] = experiment: Antitrypanosomal activity against Trypanosoma brucei Lister 427 bloodstream form assessed as parasite growth inhibition at 50 uM after 72 hrs by SYBR Green assay relative to control; type: functional; settings: for inhibition of growth at 50 µM: Lister 427, 72 h, read-out: GI
Leishmania infantum = experiment: Antileishmanial activity against Leishmania infantum amastigote form assessed as parasite growth inhibition at 50 uM after 72 hrs by steady-Glo reagent based assay relative to control; type: functional; settings: read-out: GI
Summary of the method: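 Intramacrophage L. infantum amastigotes in THP-1-derived macrophages, tested at 50 μM or in dose-response. Plates held 72 h at 37 °C, 5% CO2. Medium was replaced by PBS, macrophages lysed, and parasites read by Steady-Glo luminescence. High-content imaging gave host cell number, infection ratio (infected/total cells) and parasites per infected cell. Values are means of at least two independent experiments.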

Trypanosoma brucei [4] = experiment: Antitrypanosomal activity against Trypanosoma brucei Lister 427 bloodstream form at 10 uM after 72 hrs by resazurin dye-based assay relative to control; type: functional
Trypanosoma brucei [5] = experiment: Potentiation of methotrexate-induced antitrypanosomal activity against Trypanosoma brucei Lister 427 bloodstream form at 10 uM after 72 hrs by resazurin dye-based assay relative to control; type: functional
Trypanosoma brucei [6] = experiment: Potentiation of methotrexate-induced antitrypanosomal activity against Trypanosoma brucei Lister 427 bloodstream form at 10 uM after 72 hrs by resazurin dye-based assay; type: functional
[7] = Cytotoxicity against human 786-O cells assessed as inhibition of mitochondrial viability at 10 uM after 6 hrs by CMXRos staining based assay relative to control; type: cell-based, 786-0; settings: read-out: INH
Summary of the method: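 Mitochondrial toxicity monitored by MitoTracker Red CMXRos uptake and high-content imaging; compound at 10 μM, triplicate.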

[8] = Cytotoxicity against human THP1 cells assessed as viable cells at 100 uM after 72 hrs by MTT assay relative to control; type: cell-based, THP-1; settings: read-out: Activity
Summary of the method: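 THP-1-derived macrophages exposed to compounds for 72 h, tested at 100 μM or in dose-response; viability read by MTT colorimetric assay.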

[9] = Cytotoxicity against human U2OS cells assessed as viable cells at 50 uM after 72 hrs by MTT assay relative to control; type: cell-based; settings: read-out: Activity
[10] = Cytotoxicity against human A549 cells assessed as growth inhibition at 10 uM after 48 hrs by CellTiter-Glo assay relative to control; values are per cent of control; settings: A549 cells
[11] = Cytotoxicity against human WI38 cells assessed as growth inhibition at 10 uM after 48 hrs by CellTiter-Glo assay relative to control; values are per cent of control; settings: WI38 cells

Structure (SMILES)	inhibition at 0.5 h, 10 µM (CYP1A2) [%]	inhibition at 2 h, 10 µM (hERG (KCNH2)) [%]	inhibition at 0.5 h, 10 µM (CYP2C9) [%]	inhibition at 0.5 h, 10 µM (CYP2C19) [%]	inhibition at 0.5 h, 10 µM (CYP2D6) [%]	inhibition at 0.5 h, 10 µM (CYP3A4) [%]	inhibition at 0.75 h, 10 µM (Aurora kinase B) [%]	inhibition [1] [%]	inhibition [2] [%]	inhibition of growth at 50 µM (Trypanosoma cruzi) [%]	further results
NC(=S)N/N=C/c1ccc(O)cc1	-5.15	7.48	-21.1	-42.9	-3.36	-24.4	-5.27	19.6	18.2	–	–
Nc1nnc(/C=C/c2ccccc2)s1	–	–	–	–	–	–	–	–	–	82	–
COc1ccc(-c2nnc(N)s2)cc1OC	–	–	–	–	–	–	–	–	–	30.2	–
NC(=S)N/N=C/c1ccc(O)c(O)c1	-6.6	4.17	-7.51	-49.1	-9.48	-7.74	-12.2	30.7	56.5	–	–
NC(=S)N/N=C/c1csc2ccccc12	100	-5.27	14.6	-17.1	22.1	5.98	-4.29	3.09	4.9	24.3	inhibition of growth at 50 µM (Trypanosoma brucei [3]): 3.57%; inhibition of growth at 50 µM (Leishmania infantum): 24.4%; Activity (Trypanosoma brucei [4]): 21%; Activity (Trypanosoma brucei [5]): 52.33%; PF (Trypanosoma brucei [6]): 1.16; cytotoxicity at 6 h, 10 µM [7]: 12.6%; viability at 72 h, 100 µM [8]: 44.9%; viability at 72 h, 50 µM [9]: 152%; cell growth (% of control) at 48 h, 10 µM [10]: 101%; cell growth (% of control) at 48 h, 10 µM [11]: 95.3%
Nc1nnc(-c2ccc(-c3ccccc3)cc2)s1	–	–	–	–	–	–	–	–	–	31.2	–
Nc1nnc(-c2cccc(Br)c2)s1	–	–	–	–	–	–	–	–	–	41.6	–
NC(=S)N/N=C/c1cccc(-c2ccccc2)c1	83.9	5.99	14.7	-27.2	20.6	5.26	-4.25	9.25	3.5	20.2	inhibition of growth at 50 µM (Trypanosoma brucei [3]): 0.9%; inhibition of growth at 50 µM (Leishmania infantum): 35.8%; Activity (Trypanosoma brucei [4]): 28.5%; Activity (Trypanosoma brucei [5]): 93.5%; PF (Trypanosoma brucei [6]): 1.77; cytotoxicity at 6 h, 10 µM [7]: 4.4%; viability at 72 h, 100 µM [8]: 45.2%; viability at 72 h, 50 µM [9]: 112%; cell growth (% of control) at 48 h, 10 µM [10]: 110%; cell growth (% of control) at 48 h, 10 µM [11]: 111%
COc1ccc(/C=N/NC(N)=S)cc1OC	-9.14	4.1	-19.2	-30.2	-20.5	-24.4	-7.72	20.1	20.7	–	–
C/C(=N\NC(N)=S)c1ccc(O)cc1	-0.75	3.53	-9.01	-63.9	-24.5	-4.7	-0.05	26.2	7.77	37	growth inhibition (GI) (Trypanosoma brucei [3]): inactive; inhibition of growth at 50 µM (Leishmania infantum): 23.9%; Activity (Trypanosoma brucei [4]): 14.83%; Activity (Trypanosoma brucei [5]): 87.83%; PF (Trypanosoma brucei [6]): 2.25; cytotoxicity at 6 h, 10 µM [7]: 5.9%; viability at 72 h, 100 µM [8]: 72.2%; viability at 72 h, 50 µM [9]: 90.2%; cell growth (% of control) at 48 h, 10 µM [10]: 126%; cell growth (% of control) at 48 h, 10 µM [11]: 101%
Nc1nnc(-c2cccc(-c3ccc4c(c3)OCO4)c2)s1	–	–	–	–	–	–	–	–	–	–	growth inhibition (GI) (Trypanosoma cruzi): inactive
Nc1nnc(-c2ccc(O)c(O)c2)s1	–	–	–	–	–	–	–	–	–	16.6	–
Nc1nnc(-c2cccc(-c3ccccc3)c2)s1	–	–	–	–	–	–	–	–	–	–	growth inhibition (GI) (Trypanosoma cruzi): inactive
COc1cc(/C=N/NC(N)=S)ccc1O	7.06	6.07	-7.31	-20.3	22.2	-9.76	-0.27	9.78	9.85	–	–
COc1ccccc1-c1nnc(N)s1	–	–	–	–	–	–	–	–	–	–	growth inhibition (GI) (Trypanosoma cruzi): inactive
Nc1nnc(-c2ccc(Cl)c(Cl)c2)s1	–	–	–	–	–	–	–	–	–	23.4	–
COc1ccccc1/C=N/NC(N)=S	29.6	5.91	-19.8	-52.9	-8.91	-23.2	-16.9	5.67	9.19	–	–
Nc1nnc(-c2ccco2)s1	–	–	–	–	–	–	–	–	–	–	growth inhibition (GI) (Trypanosoma cruzi): inactive
COc1cc(-c2nnc(N)s2)cc(OC)c1OC	–	–	–	–	–	–	–	–	–	–	growth inhibition (GI) (Trypanosoma cruzi): inactive
COc1ccc(-c2cccc(-c3nnc(N)s3)c2)cc1OC	–	–	–	–	–	–	–	–	–	14.6	–
COc1cccc(OC)c1-c1nnc(N)s1	–	–	–	–	–	–	–	–	–	27.1	–
Nc1nnc(-c2ccc(OCc3ccc(Cl)c(Cl)c3)cc2)s1	–	–	–	–	–	–	–	–	–	14.5	–
